Laboratory results: ChEMBL document CHEMBL4052705, “Synthesis and biological evaluation of 2-methyl-1H-benzimidazole-5-carbohydrazides derivatives as modifiers of redox homeostasis of Trypanosoma cruzi” (Bioorg Med Chem Lett, 2017)
Calls of active or inactive are those of the source. The calls are words filed in the database; no cut-off is given here.

What was measured:
Trypanosoma cruzi [1] = assay: Induction of changes in cellular redox balance in Trypanosoma cruzi Queretaro epimastigotes assessed as increase in GSH level incubated for 24 hrs by HPLC and UV-Vis spectrophotometry; assay type: functional
[2] = Selectivity index, ratio of CC50 for cytotoxicity against mouse J774 cells to IC50 for antitrypanosomal activity against Trypanosoma cruzi Queretaro epimastigotes; assay type: toxicity, cell-based; details: read-out: Ratio CC50/IC50
Procedure, shortened: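 Selectivity index was calculated as CC50 in J774 mouse macrophages (resazurin reduction) divided by IC50 for growth inhibition of Queretaro-strain epimastigotes.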

Trypanosoma cruzi [3] = assay: Induction of changes in cellular redox balance in Trypanosoma cruzi Queretaro epimastigotes assessed as increase in cysteine level incubated for 24 hrs by HPLC and UV-Vis spectrophotometry; assay type: functional
[4] = Cytotoxicity against mouse J774 cells incubated for 24 hrs by resazurin dye based fluorescence assay; assay type: cell-based
Procedure, shortened: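 J774 mouse macrophage cell line was exposed to the compounds, and cytotoxicity was read as resazurin reduction using a previously described method with modifications. The read-out gave CC50.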

Trypanosoma cruzi [5] = assay: Induction of changes in cellular redox balance in Trypanosoma cruzi Queretaro epimastigotes assessed as increase in T(SH)2 level at 5 to 20 uM incubated for 24 hrs by HPLC and UV-Vis spectrophotometry; assay type: functional
Trypanosoma cruzi [6] = assay: Antitrypanosomal activity against Trypanosoma cruzi Queretaro epimastigotes assessed as reduction in parasite viability incubated for 24 hrs by Neubauer hematocytometery; assay type: functional
Procedure, shortened: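 T. cruzi Queretaro-strain epimastigotes were exposed to the compounds and parasite growth was measured. IC50 was taken as the concentration that inhibits parasite growth by 50%.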

IC50 (Trypanosoma cruzi [6]) [µM]	Compound	selectivity ratio [2]	further results
8	COc1cc(/C=C/C=N/NC(=O)c2ccc3[nH]c(C)nc3c2)ccc1O	20.1	Activity (Trypanosoma cruzi [1]): Dose-dependent effect; Activity (Trypanosoma cruzi [3]): Dose-dependent effect; CC50 at 24 h [4]: 161 µM; Activity (Trypanosoma cruzi [5]): Active
380	Cc1nc2cc(C(=O)N/N=C/c3ccc(O)c(O)c3)ccc2[nH]1		
> 500	COc1ccc(/C=N/NC(=O)c2ccc3[nH]c(C)nc3c2)c(OC)c1OC		
320	COc1ccc(/C=N/NC(=O)c2ccc3[nH]c(C)nc3c2)cc1		
7.5	O=C(Cn1ccnc1[N+](=O)[O-])NCc1ccccc1 [BENZNIDAZOLE]		
> 500	COc1ccc(/C=N/NC(=O)c2ccc3[nH]c(C)nc3c2)cc1OC		
280	Cc1nc2cc(C(=O)N/N=C/c3ccccc3)ccc2[nH]1		
3	COc1cc(/C=N/NC(=O)c2ccc3[nH]c(C)nc3c2)ccc1O	53.5	Activity (Trypanosoma cruzi [1]): Dose-dependent effect; Activity (Trypanosoma cruzi [3]): Dose-dependent effect; CC50 at 24 h [4]: 161 µM; Activity (Trypanosoma cruzi [5]): inactive
	CC1CS(=O)(=O)CCN1/N=C/c1ccc([N+](=O)[O-])o1 (stereo not given) [NIFURTIMOX]	36.5	
> 500	COc1cc(/C=N/NC(=O)c2ccc3[nH]c(C)nc3c2)cc(OC)c1OC		
> 500	Cc1nc2cc(C(=O)N/N=C/c3cc(O)ccc3O)ccc2[nH]1		
393	Cc1nc2cc(C(=O)NN)ccc2[nH]1	0.6	CC50 at 24 h [4]: 233 µM
> 500	Cc1nc2cc(C(=O)N/N=C/c3ccc(O)cc3)ccc2[nH]1		
> 500	Cc1nc2cc(C(=O)N/N=C/c3ccc4c(c3)OCCO4)ccc2[nH]1		
434	Cc1nc2cc(C(=O)N/N=C/c3ccc([N+](=O)[O-])o3)ccc2[nH]1		
226	Cc1nc2cc(C(=O)O)ccc2[nH]1	1.2	CC50 at 24 h [4]: 264 µM
